In experiment [1] the target is T1, Neuropeptide Y receptor type 4 (Homo sapiens, UniProt P50391). The experiment in a line: Positive allosteric modulation of human C-terminal eYFP-tagged NY4 receptor expressed in HEK293 cells assessed as potentiation of peptide YY-induced arrestin 3 recruitment by measuring peptide YY pEC50 at 30 uM after 30 mins by BRET assay (Rvb = 5.8 +/- 0.20 No_unit). In general terms: Recruitment of arrestin is a read-out of receptor activation apart from second messengers.
T1 sequence (P50391 whole entry C240R): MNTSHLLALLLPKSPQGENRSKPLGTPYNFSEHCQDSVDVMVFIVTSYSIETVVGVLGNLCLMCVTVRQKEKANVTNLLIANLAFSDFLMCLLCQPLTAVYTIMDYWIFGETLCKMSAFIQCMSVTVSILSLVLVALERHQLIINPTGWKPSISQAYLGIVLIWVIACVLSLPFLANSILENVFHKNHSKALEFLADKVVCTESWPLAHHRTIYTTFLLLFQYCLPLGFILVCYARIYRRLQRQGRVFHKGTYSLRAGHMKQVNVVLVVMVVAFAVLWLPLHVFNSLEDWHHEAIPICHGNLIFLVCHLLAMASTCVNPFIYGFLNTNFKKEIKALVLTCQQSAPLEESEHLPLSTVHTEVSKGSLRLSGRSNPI

The nature of experiment [2]: Positive allosteric modulation of human C-terminal eYFP-tagged NY4 receptor expressed in HEK293 cells assessed as potentiation of neuropeptide Y-induced arrestin 3 recruitment by measuring neuropeptide Y pEC50 at 30 uM after 30 mins by BRET assay (Rvb = 5.9 +/- 0.15 No_unit).
In experiment [3] the target is T2, Neuropeptide Y receptor type 2 (Homo sapiens, UniProt P49146).
T2 sequence (P49146 whole entry): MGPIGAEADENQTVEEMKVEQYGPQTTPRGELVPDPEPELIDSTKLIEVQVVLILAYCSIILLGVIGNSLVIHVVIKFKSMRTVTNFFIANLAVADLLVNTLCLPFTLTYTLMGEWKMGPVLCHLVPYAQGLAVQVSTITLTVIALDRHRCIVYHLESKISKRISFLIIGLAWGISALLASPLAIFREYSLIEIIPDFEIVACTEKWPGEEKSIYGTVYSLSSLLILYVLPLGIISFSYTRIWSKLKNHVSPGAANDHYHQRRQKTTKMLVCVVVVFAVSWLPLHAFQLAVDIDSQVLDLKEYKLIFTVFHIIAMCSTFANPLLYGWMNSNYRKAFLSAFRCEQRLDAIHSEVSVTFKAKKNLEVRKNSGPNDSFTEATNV
Nature of the experiment: ASSAY_NAME: ChEMBL_1668994 (CHEMBL4018882) DESCRIPTION: Positive allosteric modulation of human C-terminal eYFP-fused human NY2 receptor expressed in African green monkey COS7 cells co-expressing delta6Galphaqi4-myr assessed as potentiation of neuropeptide Y-mediated Ca2+ flux by measuring pancreatic polypeptide EC50 at 30 uM treated at 20 secs post baseline detection followed by addition of …. Background: A change in cytosolic calcium serves as a functional read-out for many receptors and channels.

Experiment [4] in a line: Positive allosteric modulation of human NY4 receptor expressed in African green monkey COS7 cells co-expressing delta6Galphaqi4-myr assessed as potentiation of pancreatic polypeptide induced-calcium flux by measuring pancreatic polypeptide pEC50 at 30 uM treated at 20 secs post baseline detection followed by addition of pancreatic polypeptide.
For experiment [5], the target named is T1, Neuropeptide Y receptor type 4. The experiment in a line: Positive allosteric modulation of human NY4 receptor expressed in African green monkey COS7 cells co-expressing delta6Galphaqi4-myr assessed as potentiation of peptide YY induced-calcium flux by measuring peptide YY pEC50 at 30 uM treated at 20 secs post baseline detection followed by addition of peptide YY after 140 secs by Fluo2-AM fluorescent dye based-assay (Rvb = 8.6 +/- 0.08 No_unit). The method in brief:
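COS7 cells stably co-expressing Y4R-eYFP and Δ6Gαqi4-myr were seeded overnight. They were loaded with 2.4 μM Fluo2-AM in HBSS/20 mM HEPES/[…] for 60 min at 37 °C, then kept in assay buffer. Fluorescence was read at ex 485/em 525 nm. Compound was added after a 20 s baseline and peptide at 140 s. Response was taken as x-fold over basal, normalized to the DMSO control, and fitted to an operational model of allosterism. Duplicates, at least three independent runs.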

Experiment [6] in a line: Positive allosteric modulation of human C-terminal eYFP-fused human NY1 receptor expressed in African green monkey COS7 cells co-expressing delta6Galphaqi4-myr assessed as potentiation of neuropeptide Y-mediated Ca2+ flux by measuring […] at 30 uM treated at 20 secs post baseline detection followed by addition of neuro.
Experiment [7] addresses T1, Neuropeptide Y receptor type 4. Nature of the experiment: Positive allosteric modulation of human NY4 receptor expressed in African green monkey COS7 cells co-expressing delta6Galphaqi4-myr assessed as potentiation of peptide YY induced-calcium flux by measuring peptide YY EC50 at 30 uM treated at 20 secs post baseline detection followed by addition of peptide YY after 140 secs by Fluo2-AM fluorescent dye based-assay (Rvb = 2.6 nM). The method in brief:
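COS7 cells stably co-expressing human Y4R-eYFP fusion and chimeric Δ6Gαqi4-myr, seeded overnight in 96-well format; loaded with 2.4 μM Fluo2-AM in HBSS/20 mM HEPES/probenecid, 60 min at 37 °C. Two-addition FlexStation read (ex 485/em 525 nm): compound or DMSO after 20 s baseline, PYY at 140 s. Response as x-fold over basal, normalized to PP; duplicates, ≥3 independent experiments.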

The nature of experiment [8]: Positive allosteric modulation of human NY4 receptor expressed in African green monkey COS7 cells co-expressing delta6Galphaqi4-myr assessed as potentiation of neuropeptide Y induced-calcium flux by measuring neuropeptide Y pEC50 at 30 uM treated at 20 secs post baseline detection followed by addition of neuropeptide Y after 140 secs by Fluo2.
Experiment [9] deals with T1, Neuropeptide Y receptor type 4. Nature of the experiment: ASSAY_NAME: ChEMBL_1668991 (CHEMBL4018879) DESCRIPTION: Positive allosteric modulation of human NY4 receptor expressed in African green monkey COS7 cells co-expressing delta6Galphaqi4-myr assessed as potentiation of pancreatic polypeptide induced-calcium flux by measuring pancreatic polypeptide EC50 at 30 uM treated at 20 secs post baseline detection followed by addition of pancreatic polypeptide ….

Experiment [10] has the same target. Nature of the experiment: Effect on neuropeptide Y-mediated displacement of 125I-pancreatic polypeptide from human C-terminal eYFP-tagged NY4 receptor expressed in HEK293 cell membranes assessed as neuropeptide Y pKi at 30 uM after 5 hrs by scintillation counting (Rvb = 7.9 +/- 0.2 No_unit).
The target is the same in experiment [11]. Nature of the experiment: Positive allosteric modulation of human C-terminal eYFP-tagged NY4 receptor expressed in HEK293 cells assessed as potentiation of peptide YY-induced arrestin 3 recruitment by measuring peptide YY EC50 at 30 uM after 30 mins by BRET assay (Rvb = 1600 nM).
Experiment [12] shares this target. Nature of the experiment: Positive allosteric modulation of human C-terminal eYFP-tagged NY4 receptor expressed in HEK293 cells assessed as potentiation of pancreatic polypeptide-induced arrestin 3 recruitment by measuring pancreatic polypeptide EC50 at 30 uM after 30 mins by BRET assay (Rvb = 5.6 nM).
Experiment [13] shares this target. Nature of the experiment: Positive allosteric modulation of human C-terminal eYFP-tagged NY4 receptor expressed in HEK293 cells assessed as potentiation of pancreatic polypeptide-induced arrestin 3 recruitment by measuring pancreatic polypeptide pEC50 at 30 uM after 30 mins by BRET assay (Rvb = 8.3 +/- 0.12 No_unit).
The target is the same in experiment [14]. The experiment in a line: Effect on peptide YY-mediated displacement of 125I-pancreatic polypeptide from human C-terminal eYFP-tagged NY4 receptor expressed in HEK293 cell membranes assessed as peptide YY pKi at 30 uM after 5 hrs by scintillation counting (Rvb = 8 +/- 0.2 No_unit).
The nature of experiment [15]: Positive allosteric modulation of human C-terminal eYFP-tagged NY4 receptor expressed in HEK293 cells assessed as potentiation of neuropeptide Y-induced arrestin 3 recruitment by measuring neuropeptide Y EC50 at 30 uM after 30 mins by BRET assay (Rvb = 1380 nM).
A short description of experiment [16]: Positive allosteric modulation of human NY4 receptor expressed in African green monkey COS7 cells co-expressing delta6Galphaqi4-myr assessed as potentiation of neuropeptide Y induced-calcium flux by measuring neuropeptide Y EC50 at 30 uM treated at 20 secs post baseline detection followed by addition of neuropeptide Y after 140 secs by Fluo2-.

`CC(C)(C)c1ccc(OC2CCCCC2O)cc1` (stereo unspecified): the EC50 in experiment [1] is 794 nM; in [2], 398 nM; in experiment [3] it was 0.0631 nM; in experiment [4], 0.0398 nM; in experiment [5] it was 0.501 nM; in experiment [6] it was 0.0398 nM. Besides, the EC50 in experiment [7] worked out at 0.5 nM; in experiment [8], 0.398 nM; in [9], 0.03 nM; in experiment [11] it was 845 nM; in experiment [12] it was 4.5 nM; in [13], 4 nM. The results for the EC50 in [15] and in [16] were 443 nM and 0.4 nM, respectively. For the same molecule, the Ki in experiment [10] and in experiment [14] was 6.3 nM in each case.

One may read the EC50 as the concentration that produces a half-maximal response. The Ki is the dissociation constant of the complex between target and ligand, obtained from inhibition or displacement.

(Values after BindingDB's records for doi:10.1021/acs.jmedchem.7b00976 (Leipzig University, 2017).)
